High-throughput results (PubChem)
Hits are enriched below; roughly 2.9% of the tested compounds scored in any of these assays.
TRPC6 activator: activators of mouse TRPC6 channel; Q61143; B-score at 10 µM; AID 2550; hit rate 0.13% among 310,000; HEK293-TRPC6 membrane potential dye fluorescence; hits give high values;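 active means B-score of the integrated fluorescence ratio above library mean plus 3 SD, and starting fluorescence ratio within library mean plus 5 SD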;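 further: higher score means more depolarization so channel activation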
TRPC4 potent: TRPC4 (mouse) allosteric potentiation; HEK293 TRPC4beta/mu-opioid, DAMGO EC20, Fluo-4 Ca2+ flux; hits give high values; hit rate 0.42% among 310,000; AID 2227; B-score at 10 µM;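 active means B-score of calcium response area above 5 SD of library B-scores, with initial fluorescence ratio within 5 SD of library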
TRPC4 inh: TRPC4 (mouse) channel inhibition; Q9QUQ5; HEK293 TRPC4beta/mu-opioid, DAMGO-evoked Fluo4 calcium flux; hits give low values; B-score at 10 µM; hit rate 0.39% among 300,000;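 active means B-score over 3 SD under the library average, no early fluorescence shift, positive overall ratio signal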
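material = TRPC4beta/mu-opioid receptor HEK293 cell line | probe or stimulus = sequential submaximal and maximal DAMGO stimulation | compound dosing = one concentration per compound | measured by = Fluo4 Ca2+ flux fluorescence | evaluation = integrated fluorescence ratio relative to baseline, converted to per-well B score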
TRPC6 inhibitor: inhibitors of mouse TRPC6 channel. Q61143. HEK293-TRPC6, membrane potential dye, ACh-evoked depolarization; hits give low values. hit rate 1.1% among 310,000. AID 2553. B-score at 10 µM;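 active means B-score under library mean minus 3 SD, initial fluorescence not abnormally high, positive integrated signal ratio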;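 further: B-score derived from integrated fluorescence ratio over the kinetic read; more negative B-score means stronger inhibition of depolarization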
TRPC4 act: TRPC4 (mouse) channel activation. B-score at 10 µM. Q9QUQ5. hit rate 0.49% among 310,000. HEK293 TRPC4beta/mu-opioid, Fluo4 calcium fluorescence; hits give high values;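 active means B-score above 5 SD of library B-scores, and initial fluorescence ratio not above library mean plus 5 SD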;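 further: positive B-score marks a calcium rise read as TRPC4 activation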
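System – HEK293 cells stably co-expressing mouse TRPC4beta and mu-opioid receptor · Signal – Fluo4 calcium-sensitive dye fluorescence, kinetic, 1 Hz baseline · Benchmarks – buffer (low) and maximal DAMGO (high) · Read-out – B score of integrated fluorescence ratio per well · Incubation – dye loading 45 min room temperature, 110 s kinetic read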
Kir21 inh: inhibitors of mouse Kir2.1 inward-rectifier potassium channel; HEK293-Kir2.1, FluxOR thallium flux fluorescence; hits give low values; B-score at 10 µM; hit rate 0.85% among 310,000; AID 1672;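 active means fluorescence ratio B-score at or below minus 3 SD of library scores, with starting-brightness B-score within 2 SD, cut at about -4.2 in these data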;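 further: channel flux triggered by added potassium and thallium sulfate stimulus; B-score of peak minus minimum fluorescence over baseline after thallium stimulus; more negative B-score means stronger Kir2.1 block with less thallium influx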
Target sequence (P35561 whole entry, looked up): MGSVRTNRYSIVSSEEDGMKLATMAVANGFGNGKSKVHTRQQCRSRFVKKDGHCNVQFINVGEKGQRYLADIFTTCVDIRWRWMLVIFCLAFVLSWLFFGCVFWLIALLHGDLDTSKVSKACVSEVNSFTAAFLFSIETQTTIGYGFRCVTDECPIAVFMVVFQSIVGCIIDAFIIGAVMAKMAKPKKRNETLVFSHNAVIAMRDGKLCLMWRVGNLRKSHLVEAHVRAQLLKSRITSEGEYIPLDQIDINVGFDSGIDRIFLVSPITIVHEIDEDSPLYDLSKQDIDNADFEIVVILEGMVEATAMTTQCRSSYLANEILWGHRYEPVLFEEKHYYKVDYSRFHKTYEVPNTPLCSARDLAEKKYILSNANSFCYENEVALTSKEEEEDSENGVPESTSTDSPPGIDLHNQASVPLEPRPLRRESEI
Numbers stand for hits; 0 = inactive; ! = not confirmed by another sample.

SMILES	TRPC6 activator	TRPC4 potent	TRPC4 inh	TRPC6 inhibitor	TRPC4 act	Kir21 inh
Cc1cc(C=O)c(C)n1C1CC1	0	0	0	0	0	0
CC(N)Cc1c[nH]c2cc3c(cc12)OCCO3 (stereo not given)	0	0	0	0	143	0
Cc1c(C(=O)c2cccc3ccccc23)c2cccc3c2n1[C@H](CN1CCOCC1)CO3	0	0	0	0	0	0
CC1CN(C(=O)CCC(=O)N2CCC3(CC2)OCCO3)c2cc(Cl)ccc2O1 (stereo not given)	0	0	0	0	0	0
c1ccc2nc(OCCN3CC3)ccc2c1	0	18	0	0	0	0
O=P(Nc1ccccc1)(Nc1ccccc1)Oc1ccc(Cl)cc1	0	10	0	0	0	0
C=C1C(=O)O[C@@H]2C[C@@H](C)[C@@H]3C=CC(=O)[C@@]3(C)[C@@H](O)[C@H]12	0	0	0	0	0	-4.3
CCN1CCN(C(=O)Cc2ccccc2OC)CC1	0	0	0	0	79	0
CCOc1ccc2oc(C(=O)NN3C(C)CCCC3C)c(C)c2c1 (stereo not given)	0	0	0	0	0	0
CC1N=C(c2ccccc2Cl)c2cc(Br)ccc2NC1=O (stereo not given)	0	0	0	0	0	0
Oc1c(Cl)c(Cl)c(Cl)c(Cl)c1Cl	0	0	0	0	0	0
COc1ccc(CC2c3cc(OC)c(OC)cc3CCN2C)cc1O (stereo not given)	0	0	0	0	0	0
Cc1ccc(OCCOc2cccc(C=C3C(=O)NC(=O)NC3=O)c2)cc1	0	0	0	0	0	0
CCc1cccc(C)c1NC(=S)N1CC2CC(C1)c1cccc(=O)n1C2 (stereo not given)	0	0	0	0	0	0
CSc1ccc(C(=O)C2CCCN(CCCn3cccn3)C2)cc1 (stereo not given)	0	0	0	0	83	0
CCOc1ccc(-n2c(O)c(N=Nc3c(C)n(C)n(-c4ccccc4)c3=O)c(=O)[nH]c2=O)cc1	0	0	0	0	0	0
O=[N+]([O-])c1ccc(N2CCNCC2)cc1NCc1ccco1	0	0	0	0	0	-4.4
Oc1ccc(-[n+]2c(-c3ccccc3)cc(-c3ccccc3)cc2-c2ccccc2)cc1	0	0	0	0	0	-10
COc1ccc(C(CN(C)C)C2(O)CCCCC2)cc1 (stereo not given)	0	0	0	0	0	0
COc1ccc(C(CNC(=O)CCc2ccsc2)N(C)C)cc1 (stereo not given)	0	0	0	0	108	0
CC1=CC2/C=C(\C)CCC(O)C(O)/C=C/C(=O)C23C(=O)NC(CC(C)C)C3C1C (stereo not given)	0	0	0	0	0	-7.1
COc1ccccc1CC(=O)N1CCN(CCc2ccccc2)CC1	0	0	0	0	119	0
CN(C)C=C1C(=O)N(C2CCCCC2)C(=O)N(C2CCCCC2)C1=O	0	0	0	0	95	0
COc1ccc(CN2CCN(Cc3ccccc3)CC2)c(OC)c1	0	0	0	0	0	0
O=[N+]([O-])c1ccc(-[n+]2c(-c3ccccc3)cc(-c3ccccc3)cc2-c2ccccc2)cc1	0	0	0	0	0	0
SMILES	TRPC6 activator	TRPC4 potent	TRPC4 inh	TRPC6 inhibitor	TRPC4 act	Kir21 inh
COc1ccc(CCNCc2ccc(SC)cc2)cc1	0	0	0	0	101	-5.5
Cc1ccc(CC(=O)N2CCN(Cc3ccccc3)CC2)cc1	0	0	0	0	0	0
COCCNCCOc1ccc(C(C)(C)c2ccccc2)cc1	0	0	0	0	0	-12
N#CC(CCN1CCOCC1)(c1ccccc1)c1ccccc1	0	0	0	0	0	0
Nc1cc(N2CCNCC2)ccc1[N+](=O)[O-]	0	26	0	0	77	0
CCC(=O)C(CCN1CCOCC1)(c1ccccc1)c1ccccc1	0	0	0	0	62	0
Cc1ccc(/C=C2/Sc3ccc(C(=O)N4CCC5(CC4)OCCO5)cc3NC2=O)cc1	0	0	0	0	0	0
N=c1c2c(n(Cc3ccc(Cl)cc3Cl)c3c1CCC3)CCCC2	0	0	0	-5.1	0	0
O=C(c1ccc(F)c([N+](=O)[O-])c1)N1CC2CC(C1)c1cccc(=O)n1C2 (stereo not given)	0	0	0	0	0	0
CNC(C)Cc1ccccc1Sc1ccc(O)cc1 (stereo not given)	0	0	-6	0	0	0
OC(c1ccccc1)(c1ccc(Cl)cc1)C1CN2CCC1CC2 (stereo not given)	0	0	0	0	0	0
Oc1c(Br)cc(Br)cc1CN1CCN(Cc2ccccc2)CC1	0	20	0	0	0	0
c1ccc(C2CN3CCC2CC3)cc1 (stereo not given)	0	0	0	0	0	0
COc1ccc(-[n+]2c(-c3ccccc3)cc(-c3ccccc3)cc2-c2ccccc2)cc1	0	0	0	0	0	-7.5
CCn1c(O)c(C=NCCN2CCOCC2)c(=O)[nH]c1=S	0	0	0	0	0	0
CN(C)C(CNC(=O)Cc1ccc(Br)cc1)c1ccccc1 (stereo not given)	0	0	0	0	175	0
O=[N+]([O-])c1ccc(N2CCNCC2)cc1N1CCCCCC1	0	18	0	0	0	0
CCC(COC(=O)c1cc(OC)c(OC)c(OC)c1)(c1ccccc1)N(C)C (stereo not given)	0	0	0	0	54!	0
CN1CCN(c2ccc([N+](=O)[O-])c(N)c2)CC1	0	10	0	0	0	0
O=C(CCCN1CCC2(CC1)C(=O)NCN2c1ccccc1)c1ccc(F)cc1	0	0	0	0	158	0
CNc1cc(N2CCNCC2)ccc1[N+](=O)[O-]	0	13	0	0	0	0
O=C1COc2ccc(C(=O)COC(=O)Cc3ccccc3)cc2N1	0	0	0	0	0	0
Cc1ccccc1CN1CCN(Cc2ccccc2)CC1	0	0	0	0	0	-4.7
CN1CCN(c2ccc([N+](=O)[O-])c(NCc3ccco3)c2)CC1	0	0	0	0	0	0
CC(N)Cc1c[nH]c2ccc(Cl)cc12 (stereo not given)	0	13	0	0	0	0
O=C(Cc1ccccc1)N1CCN(CCCc2ccccc2)CC1	0	0	0	0	0	0
CC(=O)OC1CC[C@]2(C#N)[C@H]3CC[C@]4(C)[C@H](C5C=CC(=O)O5)CCC4(O)C3CCC2(O)C1 (stereo not given in full)	0	0	0	0	0	0
CC1CCC(NC(=O)CNC(=S)N2CC3CC(C2)c2cccc(=O)n2C3)CC1 (stereo not given)	0	0	0	0	0	0
